Laboratory results published in ChEMBL document CHEMBL3351270, “Curcumolide, a unique sesquiterpenoid with anti-inflammatory properties from Curcuma wenyujin” (Bioorg Med Chem Lett, 2015).
Activity calls are given as the source filed them. The calls are words filed in the database; no cut-off is given here.

Columns and labels:
RAW264.7 [1] = assay: Antiinflammatory activity in mouse RAW264.7 cells assessed as inhibition of LPS-induced increase in TNF-alpha level at 10 uM incubated for 2 hrs prior to LPS challenge measured after 22 hrs by ELISA relative to control; type: functional
In short: (§1)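 RAW 264.7 macrophages pretreated 2 h with compound (0–20 µM) or 10 µM hydrocortisone as positive control, then exposed to LPS for a further 22 h. TNF-α, IL-1β and IL-6 in culture medium determined by ELISA. Means ± SEM from four independent experiments.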

RAW264.7 [2] = assay: Antiinflammatory activity in mouse RAW264.7 cells assessed as inhibition of LPS-induced increase in IL-6 level at 10 uM incubated for 2 hrs prior to LPS challenge measured after 22 hrs by ELISA relative to control; type: functional; in short: as §1
RAW264.7 [3] = assay: Antiinflammatory activity in mouse RAW264.7 cells assessed as inhibition of LPS-induced increase in IL-1beta level at 10 uM incubated for 2 hrs prior to LPS challenge measured after 22 hrs by ELISA relative to control; type: functional; in short: as §1
RAW264.7 [4] = assay: Antiinflammatory activity in mouse RAW264.7 cells assessed as inhibition of LPS-induced nitric oxide production at 10 uM incubated for 2 hrs prior to LPS challenge measured after 22 hrs relative to vehicle-treated control; type: functional
In short: (§2)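 Cells treated 2 h with compound (0–20 µM) or 10 µM hydrocortisone, followed by LPS for a further 22 h. NO production estimated as nitrite in culture medium by Griess reaction. Inhibition expressed as blocked ratio. Means ± SEM, four independent experiments.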

RAW264.7 [5] = assay: Cytotoxicity against mouse RAW264.7 cells assessed as cell viability at 0.01 to 100 uM after 24 hrs by MTT assay; type: cell-based; settings: raw264.7, 24 h
In short: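 Viability of RAW 264.7 cells measured by MTT after 24 h exposure to compound at 0.01–100 µM.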

RAW264.7 [6] = assay: Antiinflammatory activity in mouse RAW264.7 cells assessed as inhibition of LPS-induced increase in TNF-alpha level incubated for 2 hrs prior to LPS challenge measured after 22 hrs by ELISA; type: functional, cell-based; in short: as §1
RAW264.7 [7] = assay: Antiinflammatory activity in mouse RAW264.7 cells assessed as inhibition of LPS-induced increase in IL-6 level incubated for 2 hrs prior to LPS challenge measured after 22 hrs by ELISA; type: functional, cell-based; in short: as §1
RAW264.7 [8] = assay: Antiinflammatory activity in mouse RAW264.7 cells assessed as inhibition of LPS-induced increase in IL-1beta level incubated for 2 hrs prior to LPS challenge measured after 22 hrs by ELISA; type: functional, cell-based; in short: as §1
RAW264.7 [9] = assay: Antiinflammatory activity in mouse RAW264.7 cells assessed as inhibition of LPS-induced increase in TNF-alpha level at 20 uM incubated for 2 hrs prior to LPS challenge measured after 22 hrs by ELISA relative to control; type: functional; in short: as §1
RAW264.7 [10] = assay: Antiinflammatory activity in mouse RAW264.7 cells assessed as inhibition of LPS-induced increase in IL-6 level at 20 uM incubated for 2 hrs prior to LPS challenge measured after 22 hrs by ELISA relative to control; type: functional; in short: as §1
RAW264.7 [11] = assay: Antiinflammatory activity in mouse RAW264.7 cells assessed as inhibition of LPS-induced increase in IL-1beta level at 20 uM incubated for 2 hrs prior to LPS challenge measured after 22 hrs by ELISA relative to control; type: functional; in short: as §1
RAW264.7 [12] = assay: Antiinflammatory activity in mouse RAW264.7 cells assessed as inhibition of LPS-induced nitric oxide production incubated for 2 hrs prior to LPS challenge measured after 22 hrs relative to vehicle-treated control; type: functional, cell-based; in short: as §2
RAW264.7 [13] = assay: Antiinflammatory activity in mouse RAW264.7 cells assessed as inhibition of LPS-induced nitric oxide production at 2 uM incubated for 2 hrs prior to LPS challenge measured after 22 hrs relative to vehicle-treated control; type: functional; in short: as §2
RAW264.7 [14] = assay: Antiinflammatory activity in mouse RAW264.7 cells assessed as inhibition of LPS-induced nitric oxide production at 20 uM incubated for 2 hrs prior to LPS challenge measured after 22 hrs relative to vehicle-treated control; type: functional; in short: as §2
RAW264.7 [15] = assay: Antiinflammatory activity in mouse RAW264.7 cells assessed as inhibition of LPS-induced ROS generation incubated for 2 hrs prior to LPS challenge measured after 22 hrs by spectrophotometry relative to vehicle-treated control; type: functional, cell-based
In short: (§3)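 Compound (0–20 µM) applied to RAW 264.7 cells for 2 h, then LPS added for a further 22 h. Cells harvested, loaded with 10 µM DCFH-DA for 20 min, washed twice with cold PBS. Intracellular ROS read as arbitrary fluorescence units. Means ± SEM, four independent experiments.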

RAW264.7 [16] = assay: Antiinflammatory activity in mouse RAW264.7 cells assessed as inhibition of LPS-induced ROS generation at 10 uM incubated for 2 hrs prior to LPS challenge measured after 22 hrs by spectrophotometry relative to vehicle-treated control; type: functional; in short: as §3
RAW264.7 [17] = assay: Antiinflammatory activity in mouse RAW264.7 cells assessed as inhibition of LPS-induced ROS generation at 20 uM incubated for 2 hrs prior to LPS challenge measured after 22 hrs by spectrophotometry relative to vehicle-treated control; type: functional; in short: as §3
[18] = molecular target: Transcription factor p65 (Mus musculus) (UniProt Q04207); assay: Antiinflammatory activity in mouse RAW264.7 cells assessed as inhibition of LPS-induced NF-kappaB p65 subunit nuclear translocation at 20 uM incubated for 1 hr prior to LPS challenge measured after 30 mins by immunofluorescence assay relative to vehicle-treated control; type: cell-based
In short: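 Immunofluorescence: RAW 264.7 cells pretreated with 20 µM compound for 1 h, then LPS for 30 min. p65 subunit localization (cytoplasm vs nucleus) imaged by fluorescence microscopy.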

[19] = molecular target: Transcription factor p65 (Mus musculus) (UniProt Q04207); assay: Antiinflammatory activity in mouse RAW264.7 cells assessed as inhibition of LPS-induced DNA binding activity of NF-kappaB p65 incubated for 1 hr prior to LPS challenge measured after 30 mins by ELISA relative to vehicle-treated control; type: cell-based
In short: (§4)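 RAW264.7 cells preincubated with compound (0–20 µM) for 1 h, then stimulated with LPS for 30 min. NF-κB p65 DNA-binding activity quantified by ELISA-based TransAM p65 transcription factor kit. Means ± SEM of three independent experiments. LPS given at 0.5 µg/mL.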

[20] = molecular target: Transcription factor p65 (Mus musculus) (UniProt Q04207); assay: Antiinflammatory activity in mouse RAW264.7 cells assessed as inhibition of LPS-induced DNA binding activity of NF-kappaB p65 at 2 uM incubated for 1 hr prior to LPS challenge measured after 30 mins by ELISA relative to vehicle-treated control; type: cell-based; in short: as §4
[21] = molecular target: Transcription factor p65 (Mus musculus) (UniProt Q04207); assay: Antiinflammatory activity in mouse RAW264.7 cells assessed as inhibition of LPS-induced DNA binding activity of NF-kappaB p65 at 10 uM incubated for 1 hr prior to LPS challenge measured after 30 mins by ELISA relative to vehicle-treated control; type: cell-based; in short: as §4
[22] = molecular target: Transcription factor p65 (Mus musculus) (UniProt Q04207); assay: Antiinflammatory activity in mouse RAW264.7 cells assessed as inhibition of LPS-induced DNA binding activity of NF-kappaB p65 at 20 uM incubated for 1 hr prior to LPS challenge measured after 30 mins by ELISA relative to vehicle-treated control; type: cell-based; in short: as §4

Sequence of Transcription factor p65 (Mus musculus) (Q04207 whole entry): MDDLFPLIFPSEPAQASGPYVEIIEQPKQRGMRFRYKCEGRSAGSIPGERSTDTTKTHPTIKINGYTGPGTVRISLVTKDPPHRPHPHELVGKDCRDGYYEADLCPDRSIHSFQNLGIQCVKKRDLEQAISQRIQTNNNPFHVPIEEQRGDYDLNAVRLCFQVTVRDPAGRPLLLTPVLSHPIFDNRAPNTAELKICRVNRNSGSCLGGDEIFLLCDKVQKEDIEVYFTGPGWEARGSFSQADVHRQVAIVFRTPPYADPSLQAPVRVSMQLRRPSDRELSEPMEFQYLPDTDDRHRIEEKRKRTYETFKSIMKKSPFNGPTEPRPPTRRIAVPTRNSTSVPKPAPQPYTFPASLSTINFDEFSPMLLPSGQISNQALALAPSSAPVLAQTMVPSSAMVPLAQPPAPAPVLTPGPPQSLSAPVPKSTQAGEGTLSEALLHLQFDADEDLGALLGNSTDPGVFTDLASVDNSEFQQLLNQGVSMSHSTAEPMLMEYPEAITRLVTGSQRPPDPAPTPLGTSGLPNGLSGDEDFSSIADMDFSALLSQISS

In the case of `C[C@]12CCC(=O)C=C1CC[C@@H]1[C@@H]2[C@@H](O)C[C@@]2(C)[C@H]1CC[C@]2(O)C(=O)CO`, the inhibition (RAW264.7 [1]) is reported as “Active”, the inhibition (RAW264.7 [2]) is reported as “Active” and the inhibition (RAW264.7 [3]) is reported as “Active”. For the same compound, the inhibition (RAW264.7 [4]) was “Active”.
For `CC1=C[C@]2(C(C)(C)O)C[C@]3(OC2=O)[C@@H](C)CC[C@@H]13`, the Activity (RAW264.7 [5]) was “Non-toxic”, the inhibition (RAW264.7 [6]) was “Dose-dependent effect” and the inhibition (RAW264.7 [7]) was “Dose-dependent effect”. The inhibition (RAW264.7 [8]) was “Dose-dependent effect”, the inhibition at 10 µM (RAW264.7 [1]) was 37.6% and the inhibition at 10 µM (RAW264.7 [2]) was 37.3%. For the same compound, the inhibition at 10 µM (RAW264.7 [3]) was 27.9%, the inhibition at 20 µM (RAW264.7 [9]) was 55.4% and the inhibition at 20 µM (RAW264.7 [10]) was 78.3%. For the same compound, the inhibition at 20 µM (RAW264.7 [11]) was 68%, the inhibition (RAW264.7 [12]) was “Dose-dependent effect” and the inhibition at 2 µM (RAW264.7 [13]) was 25.1%. For the same compound, the inhibition at 10 µM (RAW264.7 [4]) was 53.9%, the inhibition at 20 µM (RAW264.7 [14]) was 71% and the inhibition (RAW264.7 [15]) was “Dose-dependent effect”. The inhibition at 10 µM (RAW264.7 [16]) was 57.9%, the inhibition at 20 µM (RAW264.7 [17]) was 82.3% and the inhibition [18] was “Active”. For the same compound, the inhibition [19] was “Dose-dependent effect”, the inhibition [20] was 36.5% and the inhibition [21] was 51.3%. It also gave an inhibition [22] of 68%.
